According to article PMC6844228 (International Journal of Nanomedicine, 2019):

How the values were obtained:
mouse sarcoma S180 cells = experiment: Cell Counting Kit-8 cytotoxicity assay, S180; assay type: cell-based; conditions: S-180, 48 h
Method in brief: (§1)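 Cells were seeded at 5×10^3 per well in DMEM with 10% FBS, 100 μg/mL streptomycin and 100 IU/mL penicillin, then held 24 h at 37°C under 5% CO2. Medium was replaced with test compound at CA4-equivalent concentrations of 0.0025, 0.025, 0.25, 2.5, 25, 125 and 250 μM for 48 h. Then 10% CCK-8 was added for 1.5 h at 37°C and A450 read. Viability was calculated against control and blank wells, and IC50 derived.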

[1] = system: human hepatocellular liver carcinoma HepG2 cells; experiment: Cell Counting Kit-8 cytotoxicity assay, HepG2; assay type: cell-based; conditions: HepG2, 48 h
Method in brief: as §1

[2] = system: human breast adenocarcinoma MCF-7 cells; experiment: Cell Counting Kit-8 cytotoxicity assay, MCF-7; assay type: cell-based; conditions: MCF7, 48 h
Method in brief: as §1

[3] = In vivo biodistribution in S180 tumor-bearing mice; conditions: iv, drug-equivalent doses of 28 mg/kg CA4P, heart, kidney, liver, spleen, lung
[4] = In vivo pharmacokinetics after tail vein injection; conditions: 2 h following injection, SD rats
Method in brief: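 Male rats (180–200 g) were fasted 12 h, then dosed into the tail vein at drug-equivalent 28 mg/kg of phosphate prodrug. Orbital-vein blood was taken at 2, 5, 10, 15, 20, 30 and 45 min and at 1, 1.5, 2, 4, 6 and 10 h, into heparinized vials. Plasma was separated (4,000 rpm, 10 min), stored at −20°C, and prodrug and released parent drug were quantified by HPLC. n=6, mean ± SD.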

Structure (SMILES) | IC50 (mouse sarcoma S180 cells) | IC50 [1] | IC50 [2] | Tissue detection of prodrug [3] | Detection of prodrug in plasma [4]
COc1ccc(/C=C\c2cc(OC)c(OC)c(OC)c2)cc1O [CA4, combretastatin A4] | < 1 nM | 64 ± 6 nM | 4 ± 2 nM |  | 
COc1ccc(/C=C\c2cc(OC)c(OC)c(OC)c2)cc1OP(=O)(O)O [CA4P, combretastatin A4 phosphate] | < 1 nM | 179 ± 53 nM | 50 ± 8 nM | could be detected in the heart, liver, spleen, lung, kidney, and tumor | could not be detected
